High-throughput results deposited in PubChem BioAssay by several laboratories.
ABHD4 inh – inhibits mouse alpha/beta hydrolase domain 4. Q8VD66. purified mABHD4, FP-Rh probe fluorescence polarization. inhibition, % at 8.92 µM. hit rate 0.54% among 370,000;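 active = inhibition exceeding the mean over every tested compound plus 3 SD, cut at about 30% in these data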
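Assay system: mABHD4 protein; medium: HEPES pH 7.0, NaCl, Pluronic buffer; dosing: 8.92 µM, single dose; schedule: 45 min + 60 min at 25 °C; signal: FP readout, ex 525 nm / em 598 nm; read-out: normalized percent inhibition of probe labeling; repeats: single replicate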
TCR CD3 inh – human TCR-CD3 binding inhibition | hit rate 0.37% among 360,000 | TAMRA-labeled TCR probe fluorescence, biochemical | inhibition, % at 9.4 µM | AID 651800; in the data active = inhibition above about 19%;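 note: recombinant mutant TCR 2C K166C tagged with TAMRA read by polarization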
SIAE inh – blocks human sialic acid acetylesterase. SIAE FP-Rh probe binding, fluorescence polarization. Q9HAT2. hit rate 0.69% among 370,000. inhibition, % at 9.66 µM;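 active = inhibition above a cutoff: mean of compounds within the control limits plus 3 SD of those, cut at about 17% in these data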
Target sequence (Q9HAT2 whole entry, looked up): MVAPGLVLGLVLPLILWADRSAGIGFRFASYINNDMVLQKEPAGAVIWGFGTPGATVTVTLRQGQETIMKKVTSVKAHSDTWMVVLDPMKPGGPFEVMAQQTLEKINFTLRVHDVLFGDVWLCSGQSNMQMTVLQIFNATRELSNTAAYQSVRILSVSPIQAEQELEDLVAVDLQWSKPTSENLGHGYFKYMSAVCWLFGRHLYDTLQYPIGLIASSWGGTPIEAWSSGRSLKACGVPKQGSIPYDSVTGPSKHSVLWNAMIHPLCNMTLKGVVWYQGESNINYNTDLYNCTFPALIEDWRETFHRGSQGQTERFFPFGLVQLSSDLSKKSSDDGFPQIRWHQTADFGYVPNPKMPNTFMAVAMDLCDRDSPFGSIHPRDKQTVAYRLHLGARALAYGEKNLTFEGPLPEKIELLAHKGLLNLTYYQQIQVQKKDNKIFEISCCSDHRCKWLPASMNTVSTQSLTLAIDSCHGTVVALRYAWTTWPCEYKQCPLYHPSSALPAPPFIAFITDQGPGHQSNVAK
HTRA1 inh – inhibitors of human serine peptidase HTRA1 | recombinant HTRA1, FP-rhodamine activity-based probe, fluorescence polarization | AID 504803 | Q92743 | hit rate 0.5% among 340,000 | inhibition, % at 5.96 µM; in the data active = inhibition above about 36%
ARNT TACC3 PPI – disrupts binding between human ARNT and TACC3; AID 623870; hit rate 0.66% among 390,000; inhibition, % at 9.99 µM; AlphaScreen His-ARNT PAS-B/GST-TACC3 binding, luminescence; TACC3 fragment carries E629A point mutation;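 active = mean inhibition of replicates at least 50% and at least half of replicates each reaching 50%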
Hits are given with their value; n = inactive; x = not tested or not shown; + = active, no number; ! = a repeat was not active. Shown are actives, neighbours in structure and some others; about 1.8% of the full set was active somewhere.

SMILES	ABHD4 inh	TCR CD3 inh	SIAE inh	HTRA1 inh	ARNT TACC3 PPI
CCCCC(=O)N/N=C/c1c(O)n(CCc2ccccc2)c(=O)[nH]c1=O	n	n	n	x	x
COC(=O)[C@@H]1[C@@H](CO)[C@@H]2Cn3c(ccc(-c4ccccc4)c3=O)[C@H]1N2CC1CCOCC1	x	x	x	x	n
CC[C@H](C)/C=C(C)/C=C/C1=CC2=C(Cl)C(=O)[C@@](C)(OC(C)=O)C(=O)C2=CO1	x	x	x	77.7	n
O=C1CC=C2C3CC4N(CCC45c4ccccc4N1C25)CC3=CCO (stereo unspecified)	n	n	n	n	n
CCOC(=O)[C@@H]1[C@@H]2NC(=O)N(C)[C@@]1(C)Oc1ccccc12	x	x	x	x	n
CC(=O)c1ccc2c(c1)C1C(Cl)C(Sc3ccccc3[N+](=O)[O-])CC1C(c1ccccc1[N+](=O)[O-])N2 (stereo unspecified)	n	n	n	n	x
CCCN1[C@@H]2c3ccc(-c4ccc(F)cc4)c(=O)n3C[C@H]1[C@H](CO)[C@H]2C(=O)OC	x	x	x	x	n
C=CCn1c(O)c(/C=N/NC(=O)c2ccncc2)c(=O)[nH]c1=O	n	n	n	n	77.8
O=C(N/N=C\C1C(=O)NC(=S)N(c2ccccc2)C1=O)c1ccc(O)cc1 (stereo unspecified)	n	n	n	n	71.9
Cc1cccc(-n2c(O)c(/C=N/Nc3nc4c(c(=O)n(C)c(=O)n4C)n3C)c(=O)[nH]c2=S)c1	n	n	n	n	71.8
COc1ccc(CCn2c(O)c(/C=N/NC(=O)c3ccncc3)c(=O)[nH]c2=O)cc1OC	n	n	n	n	76.2
CCCNC(=O)N1[C@@H]2Cn3c(ccc(-c4ccccc4OC)c3=O)[C@H]1[C@@H](C(=O)OC)[C@@H]2CO	x	x	x	x	n
Cc1ccccc1-n1c(O)c(/C=N/Nc2nc3c(c(=O)n(C)c(=O)n3C)n2C)c(=O)[nH]c1=S	n	n	n	n	50.7
COCCOC(=O)c1c(N)n(Cc2ccco2)c2nc3ccccc3nc12	n	n	n	n	62.4
COc1cccc(-c2ccc([C@@H]3[C@@H](CO)N4CCCCN(C(=O)Cc5ccncc5)C[C@H]34)cc2)c1	x	x	x	x	n
CN1CC[C@@]2(C)c3cc(O)ccc3N(C)[C@@H]12	n	n	n	n	47.0!
Cn1c(O)c(C=NC2CCCCC2)c(=O)[nH]c1=S	n	n	n	n	n
CCCCCCC(=O)N/N=C/c1c(O)n(CCCC)c(=S)[nH]c1=O	n	n	n	n	n
CC(=O)NC1=C(N2CC2C)C(=O)C(NC(C)=O)=C(N2CC2C)C1=O (stereo unspecified)	n	n	n	n	8.8
CCOC(=O)[C@@H]1[C@@H]2NC(=S)N(C)[C@@]1(C)Oc1ccccc12	x	x	x	x	n
CCCC(=O)NC1=C(N2CC2)C(=O)C(NC(=O)CCC)=C(N2CC2)C1=O	n	n	n	n	n
COC(=O)c1c(N)n(Cc2ccc(OC)cc2)c2nc3ccccc3nc12	n	n	n	n	14.8
O=C1CC=C2C3CC4N(CCC45c4cc(O)c(O)cc4N1C25)CC3=CCBr (stereo unspecified)	n	50.3	n	n	n
O=C1NC(=O)C(=Cc2ccc(OCCOc3ccc([N+](=O)[O-])cc3)cc2)C(=O)N1	n	n	n	n	+
CC1[C@H]2Cc3ccc(O)cc3[C@]1(C)CCN2C (stereo partly specified)	n	n	n	n	n
SMILES	ABHD4 inh	TCR CD3 inh	SIAE inh	HTRA1 inh	ARNT TACC3 PPI
Cn1c(O)c(/C=N/NC(=O)c2ccncc2)c(=O)n(C)c1=S	n	n	n	x	59.2
CCCNC1=C(C)C(=O)C2=C(C1=O)C(COC(N)=O)[C@]1(OC)C3NC3CN21 (stereo partly specified)	n	27.2	n	n	n
CC(C)C[C@H]1C(=O)N2CCC[C@H]2[C@]2(O)O[C@](NC(=O)[C@@H]3C=C4c5cccc6[nH]cc(c56)C[C@H]4N(C)C3)(C(C)C)C(=O)N12	x	x	x	41.9	x
CN1CC[C@@]2(C)c3cc(O)ccc3N(C)C2O1 (stereo partly specified)	x	x	x	n	30.4
O=C(O)[C@H]1[C@H](CO)[C@H]2Cn3c(ccc(-c4ccncc4)c3=O)[C@@H]1N2C(=O)C1CCC1	x	x	x	x	n
O=C(Cc1cccnc1)N1CCCCN2[C@H](CO)[C@H](c3ccc(/C=C/c4ccccc4)cc3)[C@H]2C1	x	x	x	x	n
O=C(N/N=C/c1c(O)n(-c2ccccc2)c(=O)[nH]c1=O)c1ccncc1	n	n	n	n	71.5
COc1ccc(N/N=C/c2c(O)n(-c3cccc(C)c3)c(=O)[nH]c2=O)cc1	n	n	n	n	n
O=[N+]([O-])c1ccc(O)c([N+](=O)[O-])c1	n	n	n	n	n
Cc1ccccc1-c1ccc([C@H]2[C@@H](CO)N3CCCCN(C(=O)Cc4ccccn4)C[C@@H]23)cc1	x	x	x	x	n
O=C(Cc1cccnc1)N1CCCCN2[C@H](CO)[C@@H](c3ccc(/C=C/c4ccccc4)cc3)[C@@H]2C1	x	x	x	x	n
O=C(Cc1ccccn1)N1CCCCN2[C@H](CO)[C@H](c3ccc(C#Cc4ccccc4)cc3)[C@H]2C1	x	x	x	x	n
CC(=O)c1ccc2c(c1)C1C(Cl)C(Sc3ccccc3[N+](=O)[O-])CC1C(c1ccccc1)N2 (stereo unspecified)	n	n	17.7	n	x
Cn1c(=O)c2c(nc(N/N=C/c3c(O)n(C4CCCCC4)c(=S)[nH]c3=O)n2C)n(C)c1=O	n	n	n	n	52.4
CCOC(=O)[C@@H]1[C@@H]2NC(=S)N(C)[C@@]1(COCc1ccc(OC)cc1)Oc1ccccc12	x	x	x	x	n
CN1CCN(c2ccc([N+](=O)[O-])c3no[n+]([O-])c23)CC1	n	n	n	n	37.9
Cn1c(O)c(/C=N/NC(=O)c2ccncc2)c(=O)[nH]c1=S	n	n	n	x	x
COCCn1c(O)c(/C=N/NC(=O)CSC(=S)N2CCCC2)c(=O)[nH]c1=S	n	n	n	n	61.0
CCCCn1c(O)c(/C=N/NC(=O)c2ccncc2)c(=O)[nH]c1=S	n	n	n	n	60.3
O=C(O)c1ccc(N=Cc2c(O)n(Cc3ccc(F)cc3)c(=O)[nH]c2=O)cc1	n	n	n	n	n
CCCCC(=O)N/N=C/c1c(O)n(Cc2ccc(F)cc2)c(=O)[nH]c1=O	n	n	n	n	68.7
C=CCn1c(O)c(C(C)=NCCCn2ccnc2)c(=O)[nH]c1=O	n	n	n	n	83.5
O=C(Cc1ccncc1)N1CCCCN2[C@@H](CO)[C@@H](c3ccc(C#CC4(O)CCCC4)cc3)[C@@H]2C1	x	x	x	x	n
O=[N+]([O-])c1ccc(N(CCO)CCO)c2c1no[n+]2[O-]	n	n	n	n	x
Cc1ccccc1-n1c(O)c(/C=N/NC(=O)c2ccccc2O)c(=O)[nH]c1=S	n	n	n	n	57.1
Cc1ccc(-n2c(O)c(/C=N/NC(=O)c3ccncc3)c(=O)[nH]c2=O)cc1	n	n	n	n	x
O=c1[nH]c(O)c(N=Nc2cc([N+](=O)[O-])ccc2O)c(=O)[nH]1	n	n	n	n	56.6
